ChEMBL document CHEMBL3091378, “Design, synthesis and biological evaluation of α-substituted isonipecotic acid benzothiazole analogues as potent bacterial type II topoisomerase inhibitors” (Bioorg Med Chem Lett, 2013)
≈ marks a conversion by molar mass, not a printed value. Calls of active or inactive are those of the source. The calls are words filed in the database; no cut-off is given here.

Key:
[1] = Solubility of the compound in PBS at pH 7.4 after 24 hrs by turbidimetric analysis; type: physicochemical
Outline: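 Doubling dilutions in DMSO diluted 20-fold into 100 mM PBS pH 7.4, equilibrated 24 h at room temperature, absorbance read at 620 nm. Value is the highest concentration with no measurable precipitate.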

DNA gyrase = DNA gyrase (Staphylococcus aureus, UniProt P0A0K8+P20831); assay: Inhibition of Staphylococcus aureus DNA gyrase ATPase subunit GyrA2/GyrB2 after 60 mins by malachite green staining assay; type: protein-complex assay
Outline: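 S. aureus gyrase A2B2, 10 nM, with 0.08 mg/mL DNA in 40 mM HEPES pH 7.6, 10 mM Mg acetate, 0.5 M K glutamate, 0.01 mg/mL BSA, 2 mM DTT, 5% DMSO. Reaction started with 1 mM ATP and run 60 min at 30 °C. Malachite green absorbance read at 600 nm. IC50 derived using no-compound and no-enzyme controls.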

Enterococcus faecalis = assay: Antibacterial activity against Enterococcus faecalis ATCC 29212 assessed as growth inhibition after 16 to 20 hrs by broth microdilution method; type: functional
Outline: (§1)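 Broth microdilution susceptibility testing following the CLSI M7-A7 standard; MIC determined.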

Haemophilus influenzae = assay: Antibacterial activity against Haemophilus influenzae ATCC 49247 assessed as growth inhibition after 16 to 20 hrs by broth microdilution method; type: functional; outline: as §1
[2] = Clearance in rat at 3 mg/kg, iv; type: ADME, organism-based; set-up: dose 3 mg/kg, route intravenous; settings: in vivo
Outline: (§2)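 Single 3 mg/kg dose given as an IV bolus by tail vein or by oral gavage, dose volume 5 mL/kg. Rats were bled by jugular vein catheter. Anaesthetised mice were bled from the retro-orbital plexus. Plasma was extracted into methanol and drug measured by LC/MS/MS. Cmax (oral), AUC and clearance (IV) and bioavailability were calculated from plasma concentrations.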

Staphylococcus aureus [3] = assay: Antibacterial activity against Staphylococcus aureus ATCC 29213 assessed as spontaneous mutant measuring frequency of resistance at 4 to 8 fold MIC relative to control; type: functional, organism-based
[4] = Cmax in rat at 3 mg/kg, po; type: ADME, organism-based; set-up: dose 3 mg/kg, route oral; settings: in vivo; outline: as §2
Topoisomerase IV = Topoisomerase IV (Staphylococcus aureus, UniProt P0C1S7+P0C1U9); assay: Inhibition of Staphylococcus aureus DNA topoisomerase 4 subunit ParC2/ParE2 after 60 mins by malachite green staining assay; type: protein-complex assay
Outline: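 S. aureus topo IV C2E2, 25 nM, with 0.01 mg/mL DNA in 50 mM Tris-HCl pH 7.5, 5 mM MgCl2, 0.35 M K glutamate, 0.05 mg/mL BSA, 5 mM DTT, 1% DMSO. ATP added at 1 mM to start, then 30 °C for 60 min. Malachite green read at 600 nm. IC50 calculated relative to no-compound and no-enzyme controls.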

Staphylococcus aureus [5] = assay: Antibacterial activity against Staphylococcus aureus ATCC 29213 assessed as growth inhibition after 16 to 20 hrs by broth microdilution method; type: functional; outline: as §1
[6] = Intrinsic clearance in mouse liver microsomes at 10 uM by LC-MS analysis; type: ADME, Microsome; settings: read-out: CLH
Outline: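 Compound at 10 μM, duplicate, 0.1% DMSO, with mouse liver microsomes at 1 mg/mL protein. Started with 1 mM NADPH and stopped at 0, 10, 30 and 60 min. Acetonitrile extracts analysed by LCMS. T1/2 taken from the slope of peak area over time, then converted to intrinsic clearance.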

Streptococcus pyogenes = assay: Antibacterial activity against Streptococcus pyogenes ATCC 51339 assessed as growth inhibition after 16 to 20 hrs by broth microdilution method; type: functional; outline: as §1
[7] = Plasma protein binding in rat; type: ADME, cell-free; settings: read-out: PPB (converted)
[8] = Inhibition of Escherichia coli DNA gyrase ATPase subunit A2B2 after 60 mins by malachite green staining assay
Outline: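 E. coli gyrase A2B2, 10 nM, with 0.08 mg/mL DNA in 35 mM Tris pH 7.5, 24 mM KCl, 2 mM MgCl2, 6.5% glycerol, 0.1 mg/mL BSA, 2 mM DTT, 5% DMSO. Started with 1 mM ATP, 30 °C for 60 min. Phosphate read with malachite green at 600 nm after 5 min. IC50 taken against no-compound and no-enzyme controls.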

[9] = Clearance in mouse at 3 mg/kg, iv; type: ADME, organism-based; set-up: dose 3 mg/kg, route intravenous; settings: in vivo; outline: as §2
[10] = Cmax in mouse at 3 mg/kg, po; type: ADME, organism-based; set-up: dose 3 mg/kg, route oral; settings: in vivo; outline: as §2
[11] = AUC in mouse at 3 mg/kg, iv; type: ADME, organism-based; set-up: dose 3 mg/kg, route intravenous; settings: plasma; outline: as §2
[12] = Oral bioavailability in mouse at 3 mg/kg; type: ADME, organism-based; settings: in vivo; outline: as §2
[13] = Oral bioavailability in rat at 3 mg/kg; type: ADME, organism-based; settings: in vivo; outline: as §2
[14] = AUC in rat at 3 mg/kg, iv; type: ADME, organism-based; set-up: dose 3 mg/kg, route intravenous; settings: plasma; outline: as §2

Compound | solubility kinetic at 24 h [1] [µg/mL] | IC50 (DNA gyrase) [nM] | MIC (Enterococcus faecalis) [µg/mL] | MIC (Haemophilus influenzae) [µg/mL] | clearance [2] [mL/min/kg] | Cmax [4] [ng/mL] | MIC (Staphylococcus aureus [5]) [µg/mL] | CLint scaled at 10 µM [6] [mL/min/kg] | MIC (Streptococcus pyogenes) [µg/mL] | IC50 [8] [µg/mL] | clearance [9] [mL/min/kg] | Cmax [10] [ng/mL] | AUC [11] [ng·h/mL] | bioavailability [12] [%] | bioavailability [13] [%] | AUC [14] [ng·h/mL] | Activity (Staphylococcus aureus [3]) | IC50 (Topoisomerase IV) [nM] | fraction unbound [7]
CCNC(=O)Nc1nc2cc(-c3cnc(N4CCC(C)(C(=O)O)CC4)nc3)cc(-c3ccccn3)c2s1 | > 800 | 15.5 | 0.015 (≈ 0.029 µM) | 2 (≈ 3.86 µM) | 2.8 | 1800 | 0.12 (≈ 0.232 µM) | < 5.8 | 0.06 (≈ 0.116 µM) | – | – | – | – | – | – | – | inactive | 15.5 | 0.007
CCNC(=O)Nc1nc2cc(-c3cnc(N4CCC(C)(C(=O)O)CC4)cn3)cc(-c3ccccn3)c2s1 | > 800 | 38.6 | 0.03 (≈ 0.058 µM) | 8 (≈ 15.5 µM) | – | – | 0.5 (≈ 0.966 µM) | < 5.8 | 0.12 (≈ 0.232 µM) | – | – | – | – | – | – | – | – | – | –
CCNC(=O)Nc1nc2cc(-c3cnc(N4CCCC(C)(C(=O)O)CC4)nc3)cc(-c3ccccn3)c2s1 (stereo not drawn) | > 800 | 11.3 | – | 8 (≈ 15 µM) | – | – | 0.12 (≈ 0.226 µM) | < 5.8 | 0.12 (≈ 0.226 µM) | – | – | – | – | – | – | – | – | – | –
CCNC(=O)Nc1nc2cc(-c3cnc(N4CCC(C(=O)O)(c5ccccc5)CC4)nc3)cc(-c3ccccn3)c2s1 | 12.5 (≈ 21.6 µM) | – | 0.06 (≈ 0.104 µM) | > 16 | – | – | 0.5 (≈ 0.863 µM) | < 5.8 | 0.5 (≈ 0.863 µM) | 0.013 (≈ 0.0224 µM) | – | – | – | – | – | – | – | – | –
CCNC(=O)Nc1nc2cc(-c3cnc(N4CCC(N)(C(=O)O)CC4)nc3)cc(-c3ccccn3)c2s1 | 25 (≈ 48.2 µM) | – | > 16 | > 16 | – | – | > 16 | – | 4 (≈ 7.71 µM) | 0.025 (≈ 0.0482 µM) | – | – | – | – | – | – | – | – | –
CCNC(=O)Nc1nc2cc(-c3cnc(N4CCC(O)(C(=O)O)CC4)nc3)cc(-c3ccccn3)c2s1 | 100 (≈ 192 µM) | – | 0.5 (≈ 0.962 µM) | 8 (≈ 15.4 µM) | – | – | 8 (≈ 15.4 µM) | – | 0.12 (≈ 0.231 µM) | 0.003 (≈ 0.00577 µM) | – | – | – | – | – | – | – | – | –
CCNC(=O)Nc1nc2cc(-c3cnc(N4CCC(C(=O)O)(S(C)(=O)=O)CC4)nc3)cc(-c3ccccn3)c2s1 | > 800 | – | 4 (≈ 6.88 µM) | > 16 | – | – | > 16 | – | 4 (≈ 6.88 µM) | 0.015 (≈ 0.0258 µM) | – | – | – | – | – | – | – | – | –
CCNC(=O)Nc1nc2cc(-c3cnc(N4CCCCC4(C)C(=O)O)nc3)cc(-c3ccccn3)c2s1 (stereo not drawn) | 6.25 (≈ 12.1 µM) | – | 0.5 (≈ 0.966 µM) | 8 (≈ 15.5 µM) | – | – | 0.5 (≈ 0.966 µM) | – | 0.5 (≈ 0.966 µM) | 0.007 (≈ 0.0135 µM) | – | – | – | – | – | – | – | – | –
CCNC(=O)Nc1nc2cc(-c3cnc(N4CCC(C(=O)O)CC4)nc3)cc(-c3ccccn3)c2s1 | > 800 | 19.9 | 0.015 (≈ 0.0298 µM) | 2 (≈ 3.97 µM) | – | – | 0.12 (≈ 0.238 µM) | < 5.8 | 0.03 (≈ 0.0596 µM) | – | 55 | 70 | 900 | 8 | – | – | inactive | 23.8 | 0.007
CCNC(=O)Nc1nc2cc(-c3cnc(N4CCC(CC)(C(=O)O)CC4)nc3)cc(-c3ccccn3)c2s1 | > 800 | 22.6 | 0.015 (≈ 0.0282 µM) | 4 (≈ 7.52 µM) | 1.5 | 3500 | 0.06 (≈ 0.113 µM) | < 5.8 | 0.06 (≈ 0.113 µM) | – | 3.5 | 6100 | 14300 | 87 | 80 | 27700 | – | – | –
CCNC(=O)Nc1nc2cc(-c3cnc(N4CCC(C(=O)O)(C(F)(F)F)CC4)nc3)cc(-c3ccccn3)c2s1 | > 800 | 28 | 0.25 (≈ 0.437 µM) | 16 (≈ 28 µM) | – | – | 2 (≈ 3.5 µM) | – | 0.25 (≈ 0.437 µM) | – | – | – | – | – | – | – | – | – | –
CCNC(=O)Nc1nc2cc(-c3nc(N4CCC(C)(C(=O)O)CC4)ns3)cc(-c3ccccn3)c2s1 | – | 107 | – | > 16 | – | – | 1 (≈ 1.91 µM) | – | 1 (≈ 1.91 µM) | – | – | – | – | – | – | – | – | – | –

Second part, led by results:

solubility kinetic at 24 h [1] [µg/mL] | IC50 (DNA gyrase) [nM] | MIC (Enterococcus faecalis) [µg/mL] | MIC (Haemophilus influenzae) [µg/mL] | clearance [2] [mL/min/kg] | Cmax [4] [ng/mL] | MIC (Staphylococcus aureus [5]) [µg/mL] | CLint scaled at 10 µM [6] [mL/min/kg] | MIC (Streptococcus pyogenes) [µg/mL] | IC50 [8] [µg/mL] | clearance [9] [mL/min/kg] | Cmax [10] [ng/mL] | AUC [11] [ng·h/mL] | bioavailability [12] [%] | bioavailability [13] [%] | AUC [14] [ng·h/mL] | Compound | Activity (Staphylococcus aureus [3]) | IC50 (Topoisomerase IV) [nM] | fraction unbound [7]
6.25 (≈ 16.6 µM) | 37.3 | 0.12 (≈ 0.32 µM) | – | – | – | – | – | – | – | – | – | – | – | – | – | CCNC(=O)Nc1nc2cc(-c3cccnc3)cc(-c3ccccn3)c2s1 | – | – | –
50 (≈ 119 µM) | 2.38 | 0.12 (≈ 0.286 µM) | – | – | – | – | – | – | – | – | – | – | – | – | – | CCNC(=O)Nc1nc2cc(-c3ccc(C(=O)O)nc3)cc(-c3ccccn3)c2s1 | – | – | –
> 800 | 9.93 | 0.25 (≈ 0.496 µM) | 1 (≈ 1.99 µM) | – | – | 0.5 (≈ 0.993 µM) | – | 0.06 (≈ 0.119 µM) | – | – | – | – | – | – | – | CCNC(=O)Nc1nc2cc(-c3cnc(N4CCCC4(C)C(=O)O)nc3)cc(-c3ccccn3)c2s1 (stereo not drawn) | – | – | –
> 800 | 79.4 | – | 4 (≈ 7.94 µM) | – | – | 2 (≈ 3.97 µM) | – | 0.5 (≈ 0.993 µM) | – | – | – | – | – | – | – | CCNC(=O)Nc1nc2cc(-c3cnc(N4CCC(C)(C(=O)O)C4)nc3)cc(-c3ccccn3)c2s1 (stereo not drawn) | – | – | –
> 800 | 23.2 | 0.03 (≈ 0.0581 µM) | 2 (≈ 3.87 µM) | 7.6 | 600 | 0.12 (≈ 0.232 µM) | < 5.8 | 0.12 (≈ 0.232 µM) | – | 6.5 | 1700 | 7600 | 33 | 31 | 6600 | CCNC(=O)Nc1nc2cc(-c3ccc(N4CCC(C)(C(=O)O)CC4)nc3)cc(-c3ccccn3)c2s1 | – | – | –
> 800 | 29 | 0.06 (≈ 0.116 µM) | 4 (≈ 7.74 µM) | – | – | 1 (≈ 1.94 µM) | – | 0.06 (≈ 0.116 µM) | – | – | – | – | – | – | – | CCNC(=O)Nc1nc2cc(-c3cncc(N4CCC(C)(C(=O)O)CC4)c3)cc(-c3ccccn3)c2s1 | – | – | –
